ChEMBL document CHEMBL1146083, “Novel potent and efficacious nonpeptidic urotensin II receptor agonists” (J Med Chem, 2006)
The source made the active and inactive calls. The rule behind the calls is not given here.

target: T1, Urotensin-2 receptor (Homo sapiens) (UniProt Q9UKP6); assay: (§1) Activity against human urotensin-2 receptor expressed in NIH3T3 cells; format: cell-based
T1 sequence (whole entry): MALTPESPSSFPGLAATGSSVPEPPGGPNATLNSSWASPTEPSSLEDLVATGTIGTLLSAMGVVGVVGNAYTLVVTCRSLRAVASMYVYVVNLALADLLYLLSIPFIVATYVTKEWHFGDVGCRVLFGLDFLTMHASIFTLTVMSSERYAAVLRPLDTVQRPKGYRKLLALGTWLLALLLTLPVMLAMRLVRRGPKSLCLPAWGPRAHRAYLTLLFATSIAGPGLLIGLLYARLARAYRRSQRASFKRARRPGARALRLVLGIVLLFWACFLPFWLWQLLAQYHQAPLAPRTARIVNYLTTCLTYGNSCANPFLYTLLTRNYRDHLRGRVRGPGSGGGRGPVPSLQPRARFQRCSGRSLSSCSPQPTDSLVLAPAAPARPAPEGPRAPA
How it was run: (§2)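 R-SAT functional agonist assay. NIH-3T3 cells grown to 80% confluence in DMEM with 10% bovine calf serum, then transfected for 18 h with human UII receptor plus β-galactosidase marker. Cells frozen, thawed and plated in DMEM with 0.4% calf serum and 30% UltraCulture onto compound. Five-day incubation in 5% CO2, then reporter read at 420 nm. Eight doses in triplicate; pEC50 averaged over 2-6 determinations; efficacy normalized to UII as 100%.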

| Compound | Efficacy [%] | Log EC50 |
| --- | --- | --- |
| Cc1ccsc1C(=O)OC(CCN(C)C)c1ccc(Cl)cc1 (configuration not stated) | 119 | – |
| CN(C)CCC(NC(=O)NCc1ccccc1)c1ccc(Cl)cc1 (configuration not stated) | 179 | – |
| CN(C)CCC(NC(=O)c1ccc(Oc2ccccc2)cc1)c1ccc(Cl)cc1 (configuration not stated) | 89 | – |
| Cc1ccc(COC(CCN(C)C)c2ccc(Cl)cc2)cc1 (configuration not stated) | – | inactive |
| CN(C)CC[C@@H](NC(=O)c1ccc(-c2ccccc2)cc1)c1ccc(Cl)cc1 | 96 | – |
| CN(C)CCC1(c2ccc(Cl)cc2)Cc2ccccc2C(=O)O1 (configuration not stated) | 133 | – |
| CN(C)CCC(NC(=O)c1ccc(-c2ccccc2)cc1)c1ccc(Cl)cc1 (configuration not stated) | 116 | – |
| Cc1ccccc1C(=O)NC(CCN(C)C)c1ccc(Cl)cc1 (configuration not stated) | 175 | – |
| COc1ccccc1COC(CCN(C)C)c1ccc(Cl)cc1 (configuration not stated) | – | inactive |
| CN(C)CCC(NC(=O)Nc1ccc(Oc2ccccc2)cc1)c1ccc(Cl)cc1 (configuration not stated) | 108 | – |
| Cc1cc(C)c(C(=O)NC(CCN(C)C)c2ccc(Cl)cc2)cc1C (configuration not stated) | 159 | – |
| COc1ccc(NC(=O)NC(CCN(C)C)c2ccc(Cl)cc2)cc1 (configuration not stated) | 195 | – |
| CN(C)CCC(OC(=O)Nc1ccc(C(F)(F)F)cc1)c1ccc(Cl)cc1 (configuration not stated) | 94 | – |
| CN(C)CCC(OC(=O)Nc1ccc(C(C)(C)C)cc1)c1ccc(Cl)cc1 (configuration not stated) | 105 | – |
| Cc1ccc(C(=O)NC(CCN(C)C)c2ccc(Cl)cc2)c(C)c1 (configuration not stated) | 147 | – |
| Cc1ccccc1NC(=O)OC(CCN(C)C)c1ccc(Cl)cc1 (configuration not stated) | 176 | – |
| CN(C)CCC(OC(=O)Nc1ccc(-c2ccccc2)cc1)c1ccc(Cl)cc1 (configuration not stated) | 58 | – |
| CN(C)CCC(NC(=O)c1ccc(N(C)C)cc1)c1ccc(Cl)cc1 (configuration not stated) | 150 | – |
| CN(C)CCC(NC(=O)Nc1ccc(-c2ccccc2)cc1)c1ccc(Cl)cc1 (configuration not stated) | 91 | – |
| CN(C)CCC(OC(=O)Nc1ccc(Oc2ccccc2)cc1)c1ccc(Cl)cc1 (configuration not stated) | 107 | – |
| Cc1cccc(C(=O)NC(CCN(C)C)c2ccc(Cl)cc2)c1C (configuration not stated) | 159 | – |
| COc1cccc(NC(=O)NC(CCN(C)C)c2ccc(Cl)cc2)c1 (configuration not stated) | 146 | – |

| Compound | Efficacy [%] | Log EC50 |
| --- | --- | --- |
| CN(C)CCC(OC(=O)c1ccc2ccccc2c1)c1ccc(Cl)cc1 (configuration not stated) | 49 | – |
| COc1ccc(C(=O)OC(CCN(C)C)c2ccc(Cl)cc2)cc1 (configuration not stated) | 84 | – |
| CN(C)CCC(OC(=O)c1ccc(-c2ccccc2)cc1)c1ccc(Cl)cc1 (configuration not stated) | 53 | – |
| Cc1ccc(C(=O)OC(CCN(C)C)c2ccc(Cl)cc2)cc1 (configuration not stated) | 56 | – |
| CO[C@@H](C(=O)N[C@@H](CCN(C)C)c1ccc(Cl)cc1)c1ccccc1 | 165 | – |
| CN(C)CCC(NS(=O)(=O)c1ccc2ccccc2c1)c1ccc(Cl)cc1 (configuration not stated) | – | inactive |
| Cc1cccc(Cl)c1C(=O)NC(CCN(C)C)c1ccc(Cl)cc1 (configuration not stated) | 105 | – |
| Cc1cc2c(cc1C)C(=O)OC(CCN(C)C)(c1ccc(Cl)cc1)C2 (configuration not stated) | 146 | – |
| CCc1ccccc1C(=O)OC(CCN(C)C)c1ccc(Cl)cc1 (configuration not stated) | 128 | – |
| COc1cccc(C(=O)OC(CCN(C)C)c2ccc(Cl)cc2)c1C (configuration not stated) | 88 | – |
| CN(C)CCC(OC(=O)NCc1ccccc1)c1ccc(Cl)cc1 (configuration not stated) | 180 | – |
| CN(C)CCC(NC(=O)Cc1ccccc1)c1ccc(Cl)cc1 (configuration not stated) | 155 | – |
| Cc1ccc(C)c(C(=O)NC(CCN(C)C)c2ccc(Cl)cc2)c1 (configuration not stated) | 164 | – |
| Cc1cc(Br)ccc1C(=O)OC(CCN(C)C)c1ccc(Cl)cc1 (configuration not stated) | 95 | – |
| Cc1cccc(C(=O)OC(CCN(C)C)c2ccc(Cl)cc2)c1C (configuration not stated) | 91 | – |
| COc1ccc(NC(=O)OC(CCN(C)C)c2ccc(Cl)cc2)cc1 (configuration not stated) | 170 | – |
| CN(C)CCC(NC(=O)c1ccccc1)c1ccc(Cl)cc1 (configuration not stated) | 158 | – |
| CN(C)CCC(OC(=O)Nc1ccc2ccccc2c1)c1ccc(Cl)cc1 (configuration not stated) | 89 | – |
| COc1cccc(NC(=O)OC(CCN(C)C)c2ccc(Cl)cc2)c1 (configuration not stated) | 136 | – |
| CN(C)CCC(OC(=O)c1ccc(C(F)(F)F)cc1)c1ccc(Cl)cc1 (configuration not stated) | 47 | – |
| CN(C)CCC(OC(=O)c1cn(C)c2ccccc12)c1ccc(Cl)cc1 (configuration not stated) | 104 | – |
| CN(C)CCC(NC(=O)c1ccc2c(c1)OCO2)c1ccc(Cl)cc1 (configuration not stated) | 154 | – |

| Compound | Efficacy [%] | Log EC50 |
| --- | --- | --- |
| CN(C)CCC(NC(=O)c1ccc(C(F)(F)F)cc1)c1ccc(Cl)cc1 (configuration not stated) | 115 | – |
| Cc1ccccc1C(=O)OC(CCN(C)C)c1ccc(Cl)cc1 (configuration not stated) | 126 | – |
| CO[C@@H](C(=O)N[C@H](CCN(C)C)c1ccc(Cl)cc1)c1ccccc1 | 112 | – |
| CN(C)CCC(NC(=O)Nc1ccc(C(C)(C)C)cc1)c1ccc(Cl)cc1 (configuration not stated) | 103 | – |
| Cc1ccc(S(=O)(=O)NC(CCN(C)C)c2ccc(Cl)cc2)cc1 (configuration not stated) | 74 | – |
| COc1cccc(C(=O)NC(CCN(C)C)c2ccc(Cl)cc2)c1C (configuration not stated) | 179 | – |
| CN(C)CC[C@H](NC(=O)c1ccc2ccccc2c1)c1ccc(Cl)cc1 | 109 | – |
| CN(C)CCC(NC(=O)Nc1ccc(C(F)(F)F)cc1)c1ccc(Cl)cc1 (configuration not stated) | 105 | – |
| Cc1ccc(C)c(C(=O)OC(CCN(C)C)c2ccc(Cl)cc2)c1 (configuration not stated) | 86 | – |
| CN(C)CC[C@H](NC(=O)c1ccc(-c2ccccc2)cc1)c1ccc(Cl)cc1 | 116 | – |
| COc1ccc(C(=O)NC(CCN(C)C)c2ccc(Cl)cc2)cc1 (configuration not stated) | 162 | – |
| CCc1ccccc1C(=O)N[C@@H](CCN(C)C)c1ccc(Cl)cc1 | 140 | – |
| Cc1cc(C)c(C(=O)OC(CCN(C)C)c2ccc(Cl)cc2)cc1C (configuration not stated) | 60 | – |
| CN(C)CCC(OC(=O)c1cccc2ccccc12)c1ccc(Cl)cc1 (configuration not stated) | 95 | – |
| Cc1ccccc1NC(=O)NC(CCN(C)C)c1ccc(Cl)cc1 (configuration not stated) | 175 | – |
| Cc1c(Cl)cccc1C(=O)OC(CCN(C)C)c1ccc(Cl)cc1 (configuration not stated) | 118 | – |
| CN(C)CCC(OC(=O)c1cc2ccccc2n1C)c1ccc(Cl)cc1 (configuration not stated) | 73 | – |
| CN(C)CCC(NS(=O)(=O)c1ccc(-c2ccccc2)cc1)c1ccc(Cl)cc1 (configuration not stated) | – | inactive |
| CN(C)CCC(NC(=O)Nc1ccc2ccccc2c1)c1ccc(Cl)cc1 (configuration not stated) | 106 | – |
| Cc1c(Cl)cccc1C(=O)NC(CCN(C)C)c1ccc(Cl)cc1 (configuration not stated) | 142 | – |

target: T2, Urotensin-2 receptor (Homo sapiens, UniProt Q9UKP6); assay: as §1; format: cell-based; how it was run: as §2
T2 sequence (Q9UKP6 whole entry): T1 sequence (whole entry)

| Compound | EC50 [µM] |
| --- | --- |
| CN(C)CCC(NC(=O)NCc1ccccc1)c1ccc(Cl)cc1 (configuration not stated) | 2 |
| CN(C)CC[C@@H](NC(=O)c1ccc(-c2ccccc2)cc1)c1ccc(Cl)cc1 | 1.45 |
| CN(C)CCC1(c2ccc(Cl)cc2)Cc2ccccc2C(=O)O1 (configuration not stated) | 1.12 |
| CN(C)CCC(NC(=O)Nc1ccc(Oc2ccccc2)cc1)c1ccc(Cl)cc1 (configuration not stated) | 0.11 |
| COc1ccc(NC(=O)NC(CCN(C)C)c2ccc(Cl)cc2)cc1 (configuration not stated) | 2 |
| CN(C)CCC(OC(=O)Nc1ccc(C(F)(F)F)cc1)c1ccc(Cl)cc1 (configuration not stated) | 0.251 |
| CN(C)CCC(OC(=O)Nc1ccc(C(C)(C)C)cc1)c1ccc(Cl)cc1 (configuration not stated) | 1.82 |
| CN(C)CCC(OC(=O)Nc1ccc(-c2ccccc2)cc1)c1ccc(Cl)cc1 (configuration not stated) | 0.269 |
| CN(C)CCC(NC(=O)Nc1ccc(-c2ccccc2)cc1)c1ccc(Cl)cc1 (configuration not stated) | 0.145 |
| CN(C)CCC(OC(=O)Nc1ccc(Oc2ccccc2)cc1)c1ccc(Cl)cc1 (configuration not stated) | 0.191 |
| COc1ccc(C(=O)OC(CCN(C)C)c2ccc(Cl)cc2)cc1 (configuration not stated) | 2.19 |
| CO[C@@H](C(=O)N[C@@H](CCN(C)C)c1ccc(Cl)cc1)c1ccccc1 | 0.871 |
| Cc1cc2c(cc1C)C(=O)OC(CCN(C)C)(c1ccc(Cl)cc1)C2 (configuration not stated) | 0.135 |
| COc1cccc(C(=O)OC(CCN(C)C)c2ccc(Cl)cc2)c1C (configuration not stated) | 1.95 |
| Cc1cccc(C(=O)OC(CCN(C)C)c2ccc(Cl)cc2)c1C (configuration not stated) | 1.15 |
| COc1ccc(NC(=O)OC(CCN(C)C)c2ccc(Cl)cc2)cc1 (configuration not stated) | 1.66 |
| CN(C)CCC(OC(=O)Nc1ccc2ccccc2c1)c1ccc(Cl)cc1 (configuration not stated) | 0.525 |
| CN(C)CCC(OC(=O)c1ccc(C(F)(F)F)cc1)c1ccc(Cl)cc1 (configuration not stated) | 1.74 |
| CN(C)CCC(OC(=O)c1cn(C)c2ccccc12)c1ccc(Cl)cc1 (configuration not stated) | 1.51 |
| CN(C)CCC(NC(=O)c1ccc(C(F)(F)F)cc1)c1ccc(Cl)cc1 (configuration not stated) | 0.0776 |
| CO[C@@H](C(=O)N[C@H](CCN(C)C)c1ccc(Cl)cc1)c1ccccc1 | 5.01 |
| CN(C)CCC(NC(=O)Nc1ccc(C(C)(C)C)cc1)c1ccc(Cl)cc1 (configuration not stated) | 0.275 |
| CN(C)CC[C@H](NC(=O)c1ccc2ccccc2c1)c1ccc(Cl)cc1 | 0.407 |
| CN(C)CCC(NC(=O)Nc1ccc(C(F)(F)F)cc1)c1ccc(Cl)cc1 (configuration not stated) | 0.117 |
| CN(C)CC[C@H](NC(=O)c1ccc(-c2ccccc2)cc1)c1ccc(Cl)cc1 | 0.0324 |
| CCc1ccccc1C(=O)N[C@@H](CCN(C)C)c1ccc(Cl)cc1 | 1.02 |
| CN(C)CCC(OC(=O)c1cc2ccccc2n1C)c1ccc(Cl)cc1 (configuration not stated) | 1.38 |
| CN(C)CCC(NC(=O)Nc1ccc2ccccc2c1)c1ccc(Cl)cc1 (configuration not stated) | 0.288 |
